Test results: ChEMBL document CHEMBL1148756, “Discovery of 3,3'-(2,4-diaminopteridine-6,7-diyl)diphenol as an isozyme-selective inhibitor of PI3K for the treatment of ischemia reperfusion injury associated with myocardial infarction” (J Med Chem, 2007)
Calls of active or inactive are those of the source. The rule behind the calls is not given here.

Assays:
[1] = molecular target: Phosphatidylinositol 4,5-bisphosphate 3-kinase catalytic subunit gamma isoform (Homo sapiens, UniProt P48736); assay: Inhibition of recombinant PI3Kgamma
Method in brief: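 Luminescence kinase assay with recombinant PI3K p120 gamma (250-500 ng/well), ambient temperature, in 20 mM Tris pH 7.4, 4 mM MgCl2, 10 mM NaCl, 50 µM PIP2 substrate. Compound added in DMSO at 100 to 0.001 µM final. ATP added from a 3 µM stock. Stopped after 90 min with Kinase-Glo and read by luminescence. IC50 from nonlinear curve fit.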

[2] = Volume of distribution at steady state in Sprague-Dawley rat at 5.0 mg/kg, iv; format: ADME, organism-based; design: dose 5 mg/kg, route intravenous; conditions: in vivo, read-out: Vdss
Method in brief: (§1)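 Male Sprague-Dawley rats (200-250 g, N = 5 per dose) were given a single iv tail bolus of 0.5 or 5 mg/kg in aqueous 9.5% Captisol. Jugular-catheter blood was drawn at 5, 15, 30 min and 1, 2, 4, 6, 8, 24 h. Plasma was acetonitrile-extracted and quantified by LC/MS/MS (calibration 1-10 000 ng/mL). Parameters were derived noncompartmentally, with CL = dose/AUC(0-inf) and Vdss = CL × MRT.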

[3] = Clearance in Sprague-Dawley rat at 5.0 mg/kg, iv; format: ADME, organism-based; design: dose 5 mg/kg, route intravenous; conditions: in vivo; method in brief: as §1
[4] = molecular target: Ribosomal protein S6 kinase beta-1 (Homo sapiens) (UniProt P23443); assay: Inhibition of VEGF-induced phosphorylation of p70S6 at 10 uM
Sequence of Ribosomal protein S6 kinase beta-1 (Homo sapiens) (P23443 whole entry, looked up): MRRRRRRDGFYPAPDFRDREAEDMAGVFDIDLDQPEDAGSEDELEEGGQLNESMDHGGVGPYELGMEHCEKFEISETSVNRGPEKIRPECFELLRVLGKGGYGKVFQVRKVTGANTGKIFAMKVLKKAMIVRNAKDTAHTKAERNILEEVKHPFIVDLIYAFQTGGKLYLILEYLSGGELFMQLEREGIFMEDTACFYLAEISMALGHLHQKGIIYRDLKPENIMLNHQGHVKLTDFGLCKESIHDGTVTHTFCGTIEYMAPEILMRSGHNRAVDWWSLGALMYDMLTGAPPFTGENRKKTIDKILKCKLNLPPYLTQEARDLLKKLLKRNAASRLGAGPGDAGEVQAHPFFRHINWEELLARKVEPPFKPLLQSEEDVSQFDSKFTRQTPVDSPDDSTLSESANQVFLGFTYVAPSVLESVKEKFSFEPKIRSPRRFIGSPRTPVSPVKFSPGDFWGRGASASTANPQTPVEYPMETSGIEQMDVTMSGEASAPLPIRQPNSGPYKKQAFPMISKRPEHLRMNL
Method in brief: (§2)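 HUVECs (passage 2-4) were serum-starved for 4 h in EBM-2, then exposed for 10 min to 20 ng/mL recombinant human VEGF with or without 10 µM compound in DMSO. Cells were PBS-rinsed and lysed in RIPA, and lysates were normalized by BCA. Samples were screened externally by Western-blot-based antibody panels covering 73 phosphorylated kinases.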

[5] = Half life in Sprague-Dawley rat at 5.0 mg/kg, iv; format: ADME, organism-based; design: dose 5 mg/kg, route intravenous; conditions: in vivo; method in brief: as §1
[6] = Cmax in Sprague-Dawley rat at 5.0 mg/kg, iv; format: ADME, organism-based; design: dose 5 mg/kg, route intravenous; conditions: in vivo; method in brief: as §1
[7] = molecular target: Serine/threonine-protein kinase mTOR (Homo sapiens) (UniProt P42345); assay: Inhibition of VEGF-induced phosphorylation of mTOR at 10 uM; method in brief: as §2
[8] = Volume of distribution at steady state in Sprague-Dawley rat at 0.5 mg/kg, iv; format: ADME, organism-based; design: dose 0.5 mg/kg, route intravenous; conditions: in vivo, read-out: Vdss; method in brief: as §1
[9] = Half life in Sprague-Dawley rat at 0.5 mg/kg, iv; format: ADME, organism-based; design: dose 0.5 mg/kg, route intravenous; conditions: in vivo; method in brief: as §1
[10] = Plasma concentration in Sprague-Dawley rat at 0.5 mg/kg, iv; format: ADME, organism-based; design: dose 0.5 mg/kg, route intravenous; method in brief: as §1
[11] = Clearance in Sprague-Dawley rat at 0.5 mg/kg, iv; format: ADME, organism-based; design: dose 0.5 mg/kg, route intravenous; conditions: in vivo; method in brief: as §1
[12] = molecular target: RAC-alpha serine/threonine-protein kinase (Homo sapiens) (UniProt P31749); assay: Inhibition of FGF-induced AKT phosphorylation in HUVEC cells by Western blot at 10 uM; format: cell-based
Sequence of RAC-alpha serine/threonine-protein kinase (Homo sapiens) (P31749 whole entry): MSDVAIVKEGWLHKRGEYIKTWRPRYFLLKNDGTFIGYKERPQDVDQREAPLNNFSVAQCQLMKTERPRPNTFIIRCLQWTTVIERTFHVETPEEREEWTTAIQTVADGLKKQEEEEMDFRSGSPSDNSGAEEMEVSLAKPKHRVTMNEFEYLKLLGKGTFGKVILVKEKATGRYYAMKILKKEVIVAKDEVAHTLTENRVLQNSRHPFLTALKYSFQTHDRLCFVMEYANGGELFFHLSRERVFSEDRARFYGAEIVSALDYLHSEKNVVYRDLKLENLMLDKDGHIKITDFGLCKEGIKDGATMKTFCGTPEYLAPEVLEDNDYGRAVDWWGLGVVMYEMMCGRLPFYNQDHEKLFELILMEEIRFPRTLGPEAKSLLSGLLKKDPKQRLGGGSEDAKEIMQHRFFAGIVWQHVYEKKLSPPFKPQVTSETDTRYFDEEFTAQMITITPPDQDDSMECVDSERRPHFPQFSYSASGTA
Method in brief: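 Serum-starved HUVECs were pretreated for 15 min with compound (0.125-10 µM) or vehicle, then stimulated for 5 min with 20 ng/mL recombinant bFGF. Cells were lysed in RIPA, protein was normalized by BCA, and lysates were run on SDS-PAGE. Blots were probed for phospho-Akt, stripped, and reprobed for total Akt.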

[13] = AUC (0 to infinity) in Sprague-Dawley rat at 5.0 mg/kg, iv; format: ADME, organism-based; design: time infinity, dose 5 mg/kg, route intravenous; conditions: plasma
Method in brief: (§3)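 Male Sprague-Dawley rats (200-250 g, N = 5 per dose) given a single iv tail bolus in aqueous 9.5% Captisol. Serial plasma was taken via jugular catheter from 5 min to 24 h. Samples were acetonitrile-extracted with internal standard and quantified by LC/MS/MS (calibration 1-10 000 ng/mL). AUC(0-inf) came from noncompartmental analysis.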

[14] = Cmax in Sprague-Dawley rat at 0.5 mg/kg, iv; format: ADME, organism-based; design: dose 0.5 mg/kg, route intravenous; conditions: in vivo; method in brief: as §1
[15] = Plasma concentration in Sprague-Dawley rat at 5.0 mg/kg, iv; format: ADME, organism-based; design: dose 5 mg/kg, route intravenous; method in brief: as §1
HUVEC = assay: Inhibition of VEGF-induced VE-cadherin phosphorylation in HUVEC cells by Western blot at 10 uM; format: cell-based; conditions: Homo sapiens
Method in brief: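 Serum-starved HUVECs were pretreated for 15 min with compound (0.125-10 µM) or vehicle, then given 20 ng/mL recombinant VEGF for 5 min. RIPA lysates were loaded at equal protein (BCA, with β-actin as loading control) on SDS-PAGE. Blots were probed for phospho-VE-cadherin, stripped, and reprobed for total VE-cadherin.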

[16] = AUC (0 to infinity) in Sprague-Dawley rat at 0.5 mg/kg, iv; format: ADME, organism-based; design: time infinity, dose 0.5 mg/kg, route intravenous; conditions: plasma; method in brief: as §3

`Nc1nc(N)c2ncc(-c3cccc(O)c3)nc2n1` gave an IC50 [1] of 3 µM.
With `Nc1ncnc2ncc(-c3ccc(O)c(O)c3)nc12` the IC50 [1] was 1.3 µM.
`Nc1nc(NCCCN2CCOCC2)c2nc(-c3cccc(O)c3)c(-c3cccc(O)c3)nc2n1` showed an IC50 [1] of 51 µM.
With `Nc1ccc2nc(-c3ccc(O)cc3)c(-c3ccc(O)cc3)nc2n1` the Activity [1] was “inactive”.
`Nc1nc(N)c2nc(-c3ccccc3)c(-c3ccccc3)nc2n1` gave an IC50 [1] of 8.5 µM.
In the case of `Nc1ccc2nc(-c3cccc(O)c3)c(-c3cccc(O)c3)nc2n1`, the Activity [1] is reported as “inactive”.
Compound `Nc1nc(N)c2nc(-c3ccc(O)cc3)c(-c3ccc(O)cc3)nc2n1` has an IC50 [1] of 2.7 µM.
For `Nc1ccc2nc(-c3ccc(O)c(O)c3)c(-c3ccc(O)c(O)c3)nc2n1`, the Activity [1] was “inactive”.
Work on `Nc1nc(N)c2ncc(-c3ccc(O)c(O)c3)nc2n1` yielded an IC50 [1] of 5.9 µM.
Compound `Nc1ncnc2nc(-c3ccc(O)c(O)c3)cnc12` has an IC50 [1] of 5.1 µM.
In the case of `Oc1cccc(-c2nc3nc(NCCCN4CCOCC4)nc(NCCCN4CCOCC4)c3nc2-c2cccc(O)c2)c1`, the Activity [1] is reported as “inactive”.
For `Nc1nc(N)c2nc(-c3ccc(O)cc3)cnc2n1`, the IC50 [1] was 1.2 µM.
In the case of `CCN(CC)CCOc1cccc(-c2nc3nc(N)nc(N)c3nc2-c2cccc(OCCN(CC)CC)c2)c1`, the Activity [1] is reported as “inactive”.
Compound `Oc1cccc(-c2nc3nc(O)nc(O)c3nc2-c2cccc(O)c2)c1` has an IC50 [1] of 46 µM.
`COc1cccc(-c2nc3nc(N)nc(N)c3nc2-c2cccc(OC)c2)c1` showed an IC50 [1] of 12.6 µM.
For `Nc1cncc2nc(-c3ccc(O)cc3)c(-c3ccc(O)cc3)nc12`, the Activity [1] was “inactive”.
With `Nc1nc(N)c2ncc(-c3ccc(O)cc3)nc2n1` the IC50 [1] was 4.7 µM.
`Nc1nc(N)c2nc(-c3cccc(OCC(O)CO)c3)c(-c3cccc(OCC(O)CO)c3)nc2n1` (stereo unspecified) gave an IC50 [1] of 32.7 µM.
With `Nc1cncc2nc(-c3cccc(O)c3)c(-c3cccc(O)c3)nc12` the Activity [1] was “inactive”.
`Nc1ncnc2nc(-c3cccc(O)c3)c(-c3cccc(O)c3)nc12` showed an IC50 [1] of 4 µM.
`Nc1ccc2nc(-c3cccc(O)c3)c(-c3cccc(O)c3)nc2c1` showed an IC50 [1] of 17 µM.
For `Nc1ncnc2nc(-c3ccc(O)cc3)c(-c3ccc(O)cc3)nc12`, the IC50 [1] was 4 µM.
In the case of `Oc1cccc(-c2nc3cncnc3nc2-c2cccc(O)c2)c1`, the IC50 [1] is reported as 9 µM.
With `Nc1nc(N)c2nc(-c3cccc(O)c3)c(-c3cccc(O)c3)nc2n1` [TG100-115] the Vd [2] was 4.4 L/kg, the clearance [3] was 66 mL/min/kg and the Activity [4] was “Active”. The half-life [5] was 48 min, the Cmax [6] was 3330 ng/mL and the Activity [7] was “Active”. For the same compound, the Vd [8] was 2.3 L/kg, the half-life [9] was 24 min and the C0 [10] was 713 ng/mL. The clearance [11] was 71 mL/min/kg, the Activity [12] was “Dose-dependent effect” and the AUC(0-inf) [13] was 1380 ng·h/mL. For the same compound, the Cmax [14] was 363 ng/mL, the C0 [15] was 7730 ng/mL and the Activity (HUVEC) was “Active”. It also gave an AUC(0-inf) [16] of 124 ng·h/mL.
In the case of `Nc1nc(N)c2nc(-c3ccc(O)c(O)c3)cnc2n1`, the IC50 [1] is reported as 0.195 µM.
With `CCOP(=O)(OCC)Oc1cccc(-c2nc3nc(N)nc(N)c3nc2-c2cccc(OP(=O)(OCC)OCC)c2)c1` the Activity [1] was “inactive”.
